Reference: PMC4277779 (Journal of the American Chemical Society, 2014)
Non-standard residues stand in square brackets, D forms with d. No end group written: not given here. Orn = NCCC[C@H](N)C(=O)O

Columns and labels:
[1] = ΔδCαH-based β-hairpin population and thermodynamic analysis by NMR; assay type: physicochemical; conditions: relative to parent peptide I, 4 °C, pH 3.8; for ΔΔGfold: calculated for each reporter position and averaged
Method in brief: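 NMR samples were prepared in 100 mM acetate buffer, pH 3.8.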

[2] = Far-UV circular dichroism: effects of pH and temperature; assay type: physicochemical; conditions: 4 to 20 to 37 °C, phosphate buffer
Method in brief: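 Far-UV CD spectra of the test peptides were recorded in phosphate buffer (pH 7.0) and in the NMR buffer (100 mM acetate, pH 3.8). A temperature series at 4, 20 and 37 °C was run in phosphate buffer.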

[3] = 4 °C, cited from earlier work
[4] = aqueous buffer pH 3.8, ref 9a (Syud et al.)

Row | Substance | effect of residue replacement on β-hairpin population (in words) [1] | ΔΔGfold [1] | effect of temperature on far UV CD (in words) [2] | population of the β-hairpin conformation ([3]; aqueous buffer pH 3.8, NMR, ref 9b) | β-hairpin population at reporter position Ile 10 [3, 4] | β-hairpin population at reporter position Orn 8 [3, 4] | β-hairpin population at reporter position Val 3 [3, 4] | β-hairpin population at reporter position Val 5 [3, 4]
1 | Arg-Tyr-Val-Glu-Val-DPro-Gly-Orn-TO+-Ile-Leu-Gln-NH2 [Peptide II] | little effect on β-hairpin population | +0.1 ± 0.2 kcal/mol | – | – | – | – | – | –
2 | Arg-Tyr-Val-Glu-Val-DPro-Gly-Orn-TS+-Ile-Leu-Gln-NH2 [Peptide III] | enhanced β-hairpin population | –0.5 ± 0.4 kcal/mol | does not significantly alter | – | – | – | – | –
3 | Arg-Tyr-Val-TS--Val-DPro-Gly-Orn-Lys-Ile-Leu-Gln-NH2 [Peptide IV] | enhanced β-hairpin population | –0.6 ± 0.3 kcal/mol | does not significantly alter | – | – | – | – | –
4 | RYVEV[dP]G[Orn]KILQ-NH2 [Peptide I] | – | – | does not significantly alter | ~68% | 59% | 65% | 70% | 76%
